One experiment relates to L6. Description: Stimulation of [3H]2-deoxyglucose uptake in rat L6 cells at 10 uM incubated for 16 hrs by scintillation counting method. It is filed as functional, cell-based. In outline: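 L6 myotubes incubated with the compound […]; insulin at 100 nM for 20 min served as the positive control. Uptake of ³H-2-deoxyglucose measured and expressed as fold stimulation relative to the control condition.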

Experiment [1] has as its system Mus musculus. Description: Antihyperglycemic activity in db/db mouse assessed as reduction in cholesterol level at 10 mg/kg, po qd for 15 days. It is filed as functional. More on the design: scale not given: the % may be the effect or the level left. In outline:
(§1)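 db/db mice given 3, 10 or 30 mg/kg orally once a day for 15 consecutive days, alongside vehicle controls. Serum triglyceride, total cholesterol, HDL-C and insulin measured, along with fasting blood glucose. Expressed as mean % change in 5 animals per group versus control.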

In experiment [2] the test system is Mus musculus. Description: Antihyperglycemic activity in db/db mouse assessed as improvement on glucose tolerance by measuring blood glucose AUC level at 10 mg/kg, po qd for 15 days by oral glucose tolerance test. It is filed as functional. In outline: (§2)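 db/db mice dosed orally once daily for 15 consecutive days at 3, 10 or 30 mg/kg, with vehicle controls and pioglitazone at 10 mg/kg. Oral glucose tolerance tests on day 10 and day 15. Overall improvement in glucose tolerance calculated against vehicle control. Mean % change in 5 animals per group.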

Experiment [3] concerns Mus musculus. The experiment is described as follows: Antihyperglycemic activity in db/db mouse assessed as reduction in triglyceride level at 10 mg/kg, po qd for 15 days. The format is functional. More on the design: scale not given: the % may be the effect or the level left. In outline:
as §1

Experiment [4] relates to Mus musculus. Description: Antihyperglycemic activity in db/db mouse assessed as reduction in fasting blood glucose level at 10 mg/kg, po qd for 15 days. More on the design: scale not given: the % may be the effect or the level left. The format is functional. In outline:
as §1

Experiment [5] relates to Mus musculus. Description: Antihyperglycemic activity in db/db mouse assessed as reduction in blood glucose level at 10 mg/kg, po qd and measured on day 4 by oral glucose tolerance test. The format is functional, organism-based. The essentials:
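Type 2 diabetic db/db mice dosed orally once a day for 15 days at 3, 10 or 30 mg/kg, with pioglitazone at 10 mg/kg as standard. Blood glucose measured daily and profile compared with vehicle-treated animals. Mean % change in 5 animals per group.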

In experiment [6] the test system is Mus musculus. The experiment is described as follows: Antihyperglycemic activity in db/db mouse assessed as reduction in insulin level at 10 mg/kg, po qd for 15 days. The format is functional. More on the design: scale not given: the % may be the effect or the level left. The essentials: as §1
In experiment [7] the test system is Mus musculus. Description: Antihyperglycemic activity in db/db mouse assessed as increase in HDL-C level at 10 mg/kg, po qd for 15 days. It is filed as functional. The essentials:
as §1

Experiment [8] relates to Mus musculus. The experiment is described as follows: Antihyperglycemic activity in db/db mouse assessed as improvement on glucose tolerance by measuring blood glucose AUC level at 10 mg/kg, po qd for 10 days by oral glucose tolerance test. It is filed as functional. In outline: as §2
A further experiment concerns HepG2. Description: Stimulation of [3H]2-deoxyglucose uptake in human HepG2 cells at 10 uM incubated for 16 hrs by scintillation counting method. It is filed as functional, cell-based.

Activity calls are given as the source filed them. No cut-off for these calls is given here.

As to `COC(=O)c1c(SC)cc(-c2ccccc2)c2c1-c1cn(-c3ccccc3)nc1CC2`, in the experiment on L6, the result was inactive.
Regarding `CCc1ccc(CCOc2ccc(CC3SC(=O)NC3=O)cc2)nc1` (stereo not drawn) [PIOGLITAZONE], the Activity with Mus musculus [1] is reported as 15.1%; in the experiment with Mus musculus [2], 45.4%; in the experiment with Mus musculus [3] it was 9.58%; in the experiment with Mus musculus [4] it was 59.1%; in the experiment on Mus musculus [6], 58.1%; in the experiment on Mus musculus [7], 23.9%. For the same compound, in the experiment with Mus musculus [8], the Activity is given as 34.8%. Moreover, in the experiment on Mus musculus [5], the result was Active.
As to `COC(=O)c1c(SC)cc(-c2ccc(Br)cc2)c2c1-c1cn(-c3ccccc3)nc1CC2`, the outcome in the experiment on L6 was inactive.
Regarding `COC(=O)c1c(S(C)(=O)=O)cc(-c2ccc(F)cc2)c2c1-c1cn(-c3ccccc3)nc1CC2`, the outcome with L6 was inactive.
For the compound `COC(=O)c1c(SC)cc(-c2cccs2)c2c1-c1cn(-c3ccccc3)nc1CC2`, in the experiment with L6, the outcome was inactive.
Turning to `COC(=O)c1c(SC)cc(-c2ccc3ccc4cccc5ccc2c3c45)c2c1-c1cn(-c3ccccc3)nc1CC2`, in the experiment on L6, the result was inactive.
Regarding `COC(=O)c1c(SC)cc(-c2ccc(F)cc2)c2c1-c1cn(-c3ccccc3)nc1CC2`, the outcome in the experiment on L6 was inactive.
Turning to `COC(=O)c1c(SC)cc(-c2ccc(Cl)cc2)c2c1-c1cn(-c3ccccc3)nc1CC2`, in the experiment on L6, the outcome was inactive.
Still for that read-out and setting: the entry for `COC(=O)c1c(S(C)(=O)=O)cc(-c2ccc(C)cc2)c2c1-c1cn(-c3ccccc3)nc1CC2` is “inactive”.
Consider `CN(C)C(=N)NC(=N)N`, for which the outcome with HepG2 was Active.
For the compound `COC(=O)c1c(SC)cc(-c2ccc(OC)cc2)c2c1-c1cn(-c3ccccc3)nc1CC2`, the outcome with L6 was inactive.

Values taken from ChEMBL document CHEMBL4138048, “Synthesis of substituted 2H-benzo[e]indazole-9-carboxylate as a potent antihyperglycemic agent that may act through IRS-1, Akt and GSK-3β pathways” (Medchemcomm, 2017).
